Data on 10 molecules can be found in PubChem BioAssay AID602174 (The Scripps Research Institute Molecular Screening Center, 2012).

This test deals with MCF7 proliferation, sulforhodamine B absorbance. The test is described as follows: MCF7 cell proliferation modulation, late-stage follow-up, counter-screen for AHR activator project, absorbance (AID 602174). As to conditions: at 10 µM. In a few lines: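 System: MCF7 cells; input: 2,000 MCF7 cells seeded per well; medium: alpha-MEM plus 10% FBS; schedule: 24 h post-seeding before treatment, then 8–10 day compound exposure at 37 °C; technique: SRB absorbance, 490 nm with 650 nm background subtracted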
For the molecule `CCOc1ccc(-c2cc(C)n3nc(C(N)=O)cc3n2)cc1`, the proliferation change was -20.5%.
Under `CCOC(=O)Cc1cc(-c2ccc(O)cc2)nc2ccc3ccccc3c12` stands -84.8%; under `Cc1nc(N)nc(Nc2ccc(Cl)cc2)c1Br`, -86.8%; under `Cc1c(-c2ccn[nH]2)cc(NC(=O)c2ccc(Cl)cc2)c(=O)n1N`, -73%.
Under `COc1ccc(NC(=O)c2cccc3c(Br)cccc23)cc1` stands -59.5%; under `Cc1nnc(N2C(=O)c3cccc4c([N+](=O)[O-])ccc(c34)C2=O)s1`, -79%; under `Cn1c(C(=O)N2CCC(C(N)=O)CC2)cc2cc(Cl)ccc21`, -49.2%.
Under `COc1ccccc1NC(=O)c1ccc(C(=O)Nc2ccccc2OC)nc1` stands -90.8%; under `Cc1csc(SCC(=O)Nc2ccc(Cl)cn2)n1`, -63.2%; under `Cc1ccc(-c2cc(-c3cccs3)[nH]n2)c(O)c1`, -98.1%.
